According to ChEMBL document CHEMBL4680083, “Identification of Tricyclic Agonists of Sphingosine-1-phosphate Receptor 1 (S1P) Employing Ligand-Based Drug Design” (J Med Chem, 2016):

Tests used:
[1] = Protein binding in monkey assessed as bound fraction; format: ADME, Macaca mulatta; conditions: rhesus monkey; read-out: PB (converted)
Homo sapiens = organism: Homo sapiens; assay: Inhibition of sodium channel (unknown origin) assessed as reduction in 1 and 4 Hz-induced channel current at 10 uM by patch clamp technique relative to control
[2] = Oral bioavailability in rat at 1 mg/kg; format: ADME, organism-based; conditions: in vivo
[3] = Half-life in cynomolgus monkey at 0.5 mg/kg, po or 0.5 mg/kg, iv; format: ADME, organism-based, Macaca fascicularis; conditions: in vivo
[4] = AUC in cynomolgus monkey at 0.5 mg/kg, po; format: ADME, organism-based, Macaca fascicularis; design: dose 0.5 mg/kg; conditions: in vivo
[5] = Volume of distribution at steady state in rat at 1 mg/kg, po or 1 mg/kg, iv; format: ADME, organism-based; conditions: in vivo, read-out: Vdss
[6] = target: T1, Sphingosine 1-phosphate receptor 1 (Homo sapiens, UniProt P21453); assay: Binding affinity to human S1P1
[7] = Plasma concentration in Lewis rat at 1 mg/kg, po measured at 4 hr; format: ADME, organism-based; conditions: Lewis, plasma
In short: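 Lewis rats received a single oral 1.0 mg/kg dose as solution or suspension in PEG300. Blood was drawn retro-orbitally under isoflurane at 4 h and 24 h, within the blood lymphocyte reduction study. n = 3−4 per group, group mean reported.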

[8] = Metabolic stability in rat assessed as half-life; format: ADME
[9] = target: T1, Sphingosine 1-phosphate receptor 1; assay: Agonist activity at human S1P1 expressed in CHO cell membranes assessed as stimulation of [35S]-GTPgamma-S binding measured after 45 mins by liquid scintillation counting method relative to control; conditions: Cell membrane, filed as agonist
In short: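 S1P1/CHO cell membranes at 3 μg protein/well with 3-fold compound dilutions. [35S]GTPγS 0.2 nM final, 45 min at room temperature. Filter-plate capture, water washes, scintillation counting. EC50 taken at 50% of each compound's own Ymax.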

[10] = Permeability of compound at pH 7.7 by PAMPA; format: ADME; conditions: read-out: permeability
[11] = Cmax in mouse at 5 mg/kg, po or 2 mg/kg, iv; format: ADME, organism-based; design: dose 5 mg/kg; conditions: in vivo
Cytochrome P450 2C19 = Cytochrome P450 2C19 (Homo sapiens, UniProt P33261); assay: Inhibition of CYP2C19 (unknown origin); format: ADME
Chain of Cytochrome P450 2C19 (P33261 whole entry): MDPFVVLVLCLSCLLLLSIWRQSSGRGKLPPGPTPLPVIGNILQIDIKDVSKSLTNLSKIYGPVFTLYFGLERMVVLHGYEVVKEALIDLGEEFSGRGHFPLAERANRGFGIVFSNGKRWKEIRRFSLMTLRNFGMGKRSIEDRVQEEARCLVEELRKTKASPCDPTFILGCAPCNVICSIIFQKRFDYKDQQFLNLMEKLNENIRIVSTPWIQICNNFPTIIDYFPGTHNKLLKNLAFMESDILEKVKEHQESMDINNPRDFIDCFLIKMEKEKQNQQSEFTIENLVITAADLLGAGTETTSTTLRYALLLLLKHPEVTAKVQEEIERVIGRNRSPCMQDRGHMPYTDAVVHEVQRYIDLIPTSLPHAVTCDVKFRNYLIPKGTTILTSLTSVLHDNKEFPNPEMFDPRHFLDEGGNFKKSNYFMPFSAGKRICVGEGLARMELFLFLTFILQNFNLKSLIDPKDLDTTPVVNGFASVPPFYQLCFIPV

T1 sequence (P21453 whole entry): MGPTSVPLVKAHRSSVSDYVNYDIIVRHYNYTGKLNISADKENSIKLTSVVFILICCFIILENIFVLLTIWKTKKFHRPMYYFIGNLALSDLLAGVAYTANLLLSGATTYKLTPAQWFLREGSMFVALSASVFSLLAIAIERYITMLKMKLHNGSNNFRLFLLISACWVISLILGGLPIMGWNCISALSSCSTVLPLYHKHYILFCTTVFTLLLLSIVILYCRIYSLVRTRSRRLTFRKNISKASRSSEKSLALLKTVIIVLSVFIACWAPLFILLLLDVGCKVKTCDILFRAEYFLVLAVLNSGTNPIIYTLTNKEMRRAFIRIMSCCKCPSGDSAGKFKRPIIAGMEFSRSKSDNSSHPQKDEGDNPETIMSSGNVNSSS

O=C(O)C1CN(Cc2ccc3c(c2)CCc2c-3noc2-c2onc(-c3ccccc3)c2C(F)(F)F)C1
fraction unbound [1]: 0.005 | inhibition (Homo sapiens): 12% | bioavailability [2]: 43% | half-life [3]: 18 h | AUC [4]: 3.4 µM·h | Vd [5]: 4.8 L/kg | IC50 [6]: 0.38 nM | concentration at 4 h [7]: 55 nM | half-life [8]: > 2 h | Emax [9]: 95% | Papp [10]: 28 ×10⁻⁶ cm/s | Cmax [11]: 3600 nM | IC50 (Cytochrome P450 2C19): > 40000 nM
